Experiments:
[1] = Percentage maximum stimulation adenylate cyclase was measured versus DA
Summary of the method: (§1)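 Rat striatum homogenised in HEPES/EGTA buffer. […] Stopped with SDS, then ZnSO4/Ba(OH)2 precipitation. [32P]cAMP isolated by HPLC with UV-tracked internal standard and counted; percent stimulation calculated from peak areas and radioactivity.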

[2] = Stimulation of Adenylate cyclase from rat striatal membranes; type: cell membranes, Membrane; summary of the method: as §1
D(1A) dopamine receptor = D(1A) dopamine receptor (Rattus norvegicus, UniProt P18901); assay: Displacement of [3H]- #NAME? from binding Dopamine receptor D1 in rat striatum
Summary of the method: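 Rat striatal membranes, homogenised and washed twice by centrifugation in ice-cold 50 mM HEPES with 4 mM MgCl2, pH 7.4, at about 2 mg wet weight/mL. Competition with the tritiated selective D1 antagonist in 1.0 mL of the same buffer, 37 °C for 15 min. Nonspecific binding defined with 1 µM of the unlabelled antagonist. Filtration and scintillation counting; protein measured by Lowry.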

D(2) dopamine receptor = D(2) dopamine receptor (Rattus norvegicus, UniProt P61169); assay: Displacement of [3H]- -spiperone from Dopamine receptor D2 in rat striatum
Summary of the method: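 Same rat striatal membrane preparation and buffer (50 mM HEPES, 4 mM MgCl2, pH 7.4). Competition with [3H]spiperone in 1.0 mL at 37 °C for 15 min. Nonspecific binding defined with 1 µM chlorpromazine. Bound ligand collected by glass-fibre filtration and counted by scintillation; protein measured by Lowry.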

Chain of D(1A) dopamine receptor (P18901 whole entry): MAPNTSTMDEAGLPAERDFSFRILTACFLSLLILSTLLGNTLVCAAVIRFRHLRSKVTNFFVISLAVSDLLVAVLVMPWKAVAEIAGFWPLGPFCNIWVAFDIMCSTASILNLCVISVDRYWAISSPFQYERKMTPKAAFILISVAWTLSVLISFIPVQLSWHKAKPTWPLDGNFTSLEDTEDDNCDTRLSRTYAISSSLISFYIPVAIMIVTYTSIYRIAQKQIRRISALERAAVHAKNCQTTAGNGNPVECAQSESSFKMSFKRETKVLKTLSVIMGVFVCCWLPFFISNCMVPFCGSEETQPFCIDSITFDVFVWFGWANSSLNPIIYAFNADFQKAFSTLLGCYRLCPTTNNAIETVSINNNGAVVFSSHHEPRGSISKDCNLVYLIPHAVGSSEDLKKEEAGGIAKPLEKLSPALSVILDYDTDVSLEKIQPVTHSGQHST
Chain of D(2) dopamine receptor (P61169 whole entry): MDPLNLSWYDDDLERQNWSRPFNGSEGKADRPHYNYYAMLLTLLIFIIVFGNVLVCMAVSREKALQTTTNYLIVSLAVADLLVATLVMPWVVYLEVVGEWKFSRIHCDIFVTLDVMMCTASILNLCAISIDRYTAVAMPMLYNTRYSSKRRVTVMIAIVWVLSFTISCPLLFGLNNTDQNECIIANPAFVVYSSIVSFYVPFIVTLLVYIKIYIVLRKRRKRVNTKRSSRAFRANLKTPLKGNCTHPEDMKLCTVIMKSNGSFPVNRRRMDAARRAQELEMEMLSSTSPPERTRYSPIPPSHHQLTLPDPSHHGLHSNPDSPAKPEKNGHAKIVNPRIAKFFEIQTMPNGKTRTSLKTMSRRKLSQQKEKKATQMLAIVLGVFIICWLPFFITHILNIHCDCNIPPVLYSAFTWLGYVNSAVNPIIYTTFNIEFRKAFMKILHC

Row | Structure (SMILES) | Max stimulation [1] | EC50 [2] [nM] | IC50 (D(1A) dopamine receptor) [nM] | IC50 (D(2) dopamine receptor) [nM]
1 | NCCc1ccc(O)c(O)c1 [DOPAMINE] | 100 | 5000 |  | 
2 | CN1Cc2ccccc2[C@@H]2c3cc(O)c(O)cc3CC[C@H]21 | 63 | 1000 | 91 | 136
3 | Oc1cc2c(cc1O)[C@H]1CCCN[C@@H]1CC2 | 33 | > 10 | > 5000 | 68
4 | Oc1cc2c(cc1O)[C@@H]1c3ccccc3CN[C@@H]1CC2 | 17 |  |  | 
5 | Oc1cc2c(cc1O)CC(NCc1ccccc1)CC2 (configuration not stated) | 25 |  | > 5000 | 290
6 | CN1CCc2cc(Cl)c(O)cc2[C@@H](c2ccccc2)C1 | 0 |  |  | 
7 | Oc1cc2c(cc1O)[C@@H](c1ccccc1)CNCC2 [(R)-SKF-38393] | 50 | 100 |  | 
8 | CCCN1Cc2ccccc2[C@@H]2c3cc(O)c(O)cc3CC[C@H]21 | 32 | > 10 | 651 | 53
9 | Oc1cc2c(cc1O)[C@H]1c3ccccc3CN[C@@H]1CC2 [DIHYDREXIDINE] | 120 | 70 |  | 
10 | Oc1ccc([C@@H]2CNCc3sccc32)cc1O | 120 | 700 | 120 | 285
